# Screening data deposited in PubChem by several laboratories.
# Sampled rows, rich in hits. Any-hit rate of the full collection: about 4.8%.
# STAT1 act: increases IFN-gamma driven STAT1 reporter signal | NIH 3T3 STAT1-luciferase reporter, luminescence; 100% = IFN-gamma alone, no compound | 200,000 compounds, 2.6% hits | activation (% of control), % at 5.5 µM;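 active means activation above the screen-wide mean activation plus 3 SD, cut at about 130% in these data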;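 further: raw ratio to IFN-gamma control signal so 100% means no change and 0% no light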
# NF-kB expr up: NF-kB expression increase, human neuronal cells | AID 1239 | NF-kB reporter expression; hits give high values | 190,000 compounds, 1.6% hits | fold change at 12.5 µM; in the data active means fold change above about 3.3
# APP transl inh: APP translation inhibition. SH-SY5Y APP 5'UTR-luciferase reporter, luminescence. inhibition, % at 2 µM. 190,000 compounds, 0.82% hits;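 active means inhibition above a set limit, derived from the sample mean plus 3 SD, cut at about 45% in these data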
# FLuc inhib CS: counter-screen for luciferase assay inhibitors: firefly luciferase inhibition. P08659. ATPLite firefly luciferase biochemical luminescence, 10 min. inhibition, % at 10 µM. 200,000 compounds, 1.5% hits. AID 1006;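 active means inhibition above about 50% when tested at 10 µM, limit read from the data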
# Target sequence (P08659 whole entry, looked up): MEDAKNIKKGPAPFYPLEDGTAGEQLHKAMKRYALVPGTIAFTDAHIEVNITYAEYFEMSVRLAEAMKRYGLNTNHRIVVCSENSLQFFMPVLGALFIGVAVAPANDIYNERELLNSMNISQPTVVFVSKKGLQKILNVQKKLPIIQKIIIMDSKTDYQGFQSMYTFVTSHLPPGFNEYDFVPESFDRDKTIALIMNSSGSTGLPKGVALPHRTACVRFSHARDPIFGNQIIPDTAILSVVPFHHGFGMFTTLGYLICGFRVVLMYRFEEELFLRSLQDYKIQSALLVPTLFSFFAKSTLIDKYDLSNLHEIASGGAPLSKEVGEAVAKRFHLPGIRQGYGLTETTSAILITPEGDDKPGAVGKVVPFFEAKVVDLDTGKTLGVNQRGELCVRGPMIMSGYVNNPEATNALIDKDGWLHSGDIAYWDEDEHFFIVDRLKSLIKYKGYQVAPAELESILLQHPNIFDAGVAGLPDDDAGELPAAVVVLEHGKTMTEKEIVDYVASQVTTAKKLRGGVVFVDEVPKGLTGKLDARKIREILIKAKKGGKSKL
# APP 5'UTR act: activates APP 5'UTR luciferase reporter; SH-SY5Y APP 5'UTR luciferase reporter, luminescence; zero percent = DMSO vehicle wells; activation, % at 2 µM; 190,000 compounds, 1% hits;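 active means activation above a set limit, based on mean plus 3 SD of controls, cut at about 140% in these data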
# FLuc act counter: firefly luciferase counter-screen for stimulation assays. ATPlite luciferase biochemical, luminescence, 10 min; 0 = ATP-free wells, 1 = DMSO control. activation factor at 10 µM. P08659. 200,000 tested, under 10 active. AID 1027;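 active means luciferase activation factor, scaled between plate controls, of at least 2 with compound at 10 µM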
#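 test system = cell-free luciferase reagent | medium = PBS as buffer for the ATP substrate | dosing = test compounds dosed from 2 mM stocks in 100% DMSO | incubation = 10 min at ambient temperature | detection = luminescence measurement of luciferase light output | benchmarks = low control with PBS replacing ATP, high control enzyme plus ATP without compound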
# Starred values were filed as active, the others as inactive; · = no result shown.
SMILES,STAT1 act,NF-kB expr up,APP transl inh,FLuc inhib CS,APP 5'UTR act,FLuc act counter
Cc1csc(=NC(=O)c2ccccc2)n1C,127,3.6*,-102,31,102,0.7
CN(C)/C=C/C(=O)c1ccc(Oc2ccccc2)cc1,135*,2.2,-76,75*,76,0.3
CCOC(=S)SCc1cn2cccc(C)c2n1,95,3.8*,-12,1,12,1
COc1ccc(C(=O)c2ccc(OC)c(OC)c2)cc1OC,81,0.98,0,-9,0,1.1
COc1ccc(/C=N/NC(=O)c2ccc3c(c2)OCCO3)cc1[N+](=O)[O-],109,1.2,3,-6,-3,1.1
NC(=O)c1cc2cc(Cl)ccc2oc1=Nc1cccc(C(F)(F)F)c1,99,0.93,15,-3,-15,1
CCCc1cc(NCC2CCCO2)n2c(nc3ccccc32)c1C#N (configuration not stated),94,0.77,4,3,-5,1
Cc1ccc(N2CN=C(c3ccccc3)NC2=S)cc1,130*,2.3,-77,2,77,1
COC(=O)Nc1ccc(OCC(=O)N2CCOCC2)cc1,105,1.1,-18,-1,18,1
Cc1ccc(S(=O)(=O)Oc2ccc(N3C(=O)C4C5CCC(C5)C4C3=O)cc2)cc1 (configuration not stated),88,1.3,-5,-10,5,1.1
COCCn1c(CN2CCc3ccccc3C2)nc2c1c(=O)n(C)c(=O)n2C,89,0.76,-10,-4,10,1
CNc1ncc(C(=O)c2ccc(Br)cc2)s1,140*,3.5*,-94,41,94,0.6
Nc1nc(-c2ccc(-c3ccccc3)cc2)cs1,141*,7.9*,-179,72*,179*,0.3
COc1ccc(-c2c(-c3ccc(O)cc3O)n[nH]c2C)cc1OC,102,1.1,2,-2,-2,1
CCOC(=O)c1ccc(Nc2nc(=O)c3cccnc3s2)cc1,112,4.1*,-19,1,19,1
COc1ccc(C)cc1NC(=S)NC(C)c1ccc(OC)c(OC)c1 (configuration not stated),96,0.78,-2,2,2,1
Clc1cccc(/C=N/Nc2nnc(Cl)c3ccccc23)c1,100,1.6,-4,3,4,1
ClCc1csc(-c2ccc(Cl)cc2)n1,104,1.4,-21,0,21,1
C=CCN=Cc1c(C)[nH]n(-c2ccccc2)c1=O,127,11*,-49,3,49,1
CN1CCN(/N=C/c2ccc(-c3ccccc3)cc2)CC1,116,3.8*,-75,11,75,0.9
COc1ccccc1N1CCN(CC(O)c2ccc3cc[nH]c3c2)CC1 (configuration not stated),94,0.66,-6,-1,6,1
O=C(N/N=C/c1c[nH]c2ccccc12)c1cc(-c2ccc3ccccc3c2)n[nH]1,140*,0.61,88*,19,-88,0.8
C/C(=N/OC(=O)c1cccc(Cl)c1)c1nccs1,103,1.1,15,55*,-15,0.5
Brc1ccc(-c2nnc(SCCC3OCCCO3)o2)cc1,99,1.8,-35,1,35,1
CCCn1c(=O)c2ccccc2n2c(SCC(=O)N3CCc4ccccc4C3)nnc12,89,0.76,61*,-6,-61,1.1
SMILES,STAT1 act,NF-kB expr up,APP transl inh,FLuc inhib CS,APP 5'UTR act,FLuc act counter
S=C(NCCc1ccccc1)N1CCN(C23CC4CC(CC(C4)C2)C3)CC1,95,0.93,-8,-3,8,1
CCN(CC)c1cccc(OC2=NS(=O)(=O)c3ccccc32)c1,100,0.86,16,6,-16,0.9
O=C(Nc1ccc(N2CCOCC2)c(Cl)c1)c1c(F)c(F)c(F)c(F)c1F,108,0.78,-6,0,6,1
C/C(=N\NC(=O)c1nn(C)c(C)c1Br)c1cccc(NC(=O)c2ccoc2C)c1,150*,1.5,-59,20,59,0.8
O=C(Nc1ccccc1)OC1CCC2CC1CCC2OC(=O)Nc1ccccc1 (configuration not stated),90,0.97,14,-3,-14,1
COc1ccc(/C=N/NC(=S)Nc2cccc(C(=O)O)c2)cc1,72,1.5,-29,56*,29,0.4
COc1ccc(NS(=O)(=O)c2cc(OC)ccc2NC(=O)c2cc(C)oc2C)cc1,103,1.2,54*,1,-54,1
COc1ccc(C2NC(=O)NC(c3ccccc3)=C2c2nc3ccccc3s2)cc1 (configuration not stated),97,0.69,17,-2,-17,1
Cc1ccc(CSc2nnc(SCC(=O)N/N=C/C=C/c3ccccc3[N+](=O)[O-])s2)cc1,98,1.2,36,59*,-36,0.4
O=[N+]([O-])c1cc(C(F)(F)F)ccc1NCCNC(=S)Nc1ccc(Cl)cc1,111,0.5,-3,-2,3,1
Cc1ccccc1C(=O)NC(=S)Nc1ccccc1C(F)(F)F,109,1.4,-6,71*,6,0.3
COC(=O)C(=Cc1ccc(OCc2ccc([N+](=O)[O-])cc2)c(OC)c1)C(=O)OC,122,4.4*,-17,-1,17,1
O=C(COC(=O)c1cc(S(=O)(=O)N2CCCCC2)ccc1N1CCOCC1)NC1CCS(=O)(=O)C1 (configuration not stated),101,1.1,-26,-7,26,1.1
CC(C)C(c1nnnn1Cc1ccc(F)cc1)N1CCN(c2ccc(O)cc2)CC1 (configuration not stated),100,2.3,4,-5,-4,1
O=C(Cn1cccc1C(=O)c1ccccc1)NCCC1=CCCCC1,103,1.9,6,-6,-6,1.1
CCSc1nnc(-c2ccc(S(=O)(=O)N3CCCC3)cc2)n1C,94,1.1,73*,-4,-73,1
COc1cc(O)sc1C=Nc1ccc(Cl)cc1Cl,110,1.3,-20,-2,20,1
CCOc1ccc(-c2nnc(N)s2)cc1,113,2,-38,58*,38,0.4
Cc1ccnc(NC(=O)CCCOc2cc(=O)n(C)c3ccccc23)c1,113,7.6*,-13,-4,13,1
O=C(Nc1ccc(N2CCCC2)cc1)c1ccc2ccccc2c1,119,1.6,-134,14,134,0.9
Cn1cc(/C=N/n2cnc3scc(-c4ccc(Cl)cc4)c3c2=O)c2ccccc21,100,1.1,90*,-4,-90,1
Cc1ccc(NC(=O)c2cc3ccccc3oc2=O)cc1S(=O)(=O)N(C)C,45,0.54,47*,87*,-47,0.1
Nc1ccc(Oc2cccc(Oc3ccc(N)cc3)c2)cc1,63,0.45,49*,-1,-49,1
CCC(=O)Nc1ccc(C(=O)NNC(=O)Cc2ccccc2)cc1,101,1.1,-4,1,4,1
COC(=O)c1c(-c2ccccc2)csc1NC1=NS(=O)(=O)c2ccccc21,136*,1.2,-135,65*,135,0.3
Cc1ccc(-c2nc3ccc(Cl)cc3n2OC(C)C(=O)O)cc1 (configuration not stated),141*,1.7,-116,3,116,1
O=C1CN(CC(=O)Nc2cccc(Cl)c2Cl)c2ccccc2N1,93,1.1,-44,-12,44,1.1
Clc1ccccc1OCc1nnc(-c2ccccc2Br)o1,137*,3.1,-95,3,95,1
O=C1CC(=O)N(CCNc2ncc(C(F)(F)F)cc2Cl)C(=O)N1,99,0.9,-9,-10,9,1.1
